Sampled rows, rich in hits. Any-hit rate of the full collection: about 2.9%.
HTRA1 inhibitor = inhibitors of human serine peptidase HTRA1 | recombinant HTRA1, FP-rhodamine activity-based probe, fluorescence polarization | AID 504803 | inhibition, % at 5.96 µM | hit rate 0.5% among 340,000; in the data active means inhibition above about 36%;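 further: 0% = enzyme with DMSO and 100% = wells lacking enzyme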
TCR CD3 inh = inhibitors of human TCR-CD3 interaction; TAMRA-labeled TCR probe fluorescence, biochemical; inhibition, % at 9.4 µM; hit rate 0.37% among 360,000;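 further: recombinant mutant TCR 2C K166C tagged with TAMRA read by polarization; 0% = receptor in buffer alone and 100% = receptor with positive control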
ATG4B inh = blocks human ATG4B protease cleavage of LC3 substrate; ATG4B cleavage of LC3-PLA2, NBD-HPC fluorescence, 1 h; AID 504462; hit rate 0.51% among 340,000; inhibition, % at 8.33 µM; Q9Y4P1; in the data active means inhibition above about 40%
ABHD4 inh = inhibits mouse alpha/beta hydrolase domain 4. Q8VD66. purified mABHD4, FP-Rh probe fluorescence polarization. inhibition, % at 8.92 µM. hit rate 0.54% among 370,000. AID 720543;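 active means inhibition exceeding the mean over every tested compound plus 3 SD, cut at about 30% in these data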;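 further: 0% = plate median of compound wells and 100% = S159A mutant with DMSO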
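Material: mouse ABHD4 enzyme, wild type; Benchmarks: S159A mutant high control, sample median low control; Buffer or medium: HEPES pH 7.0, NaCl, Pluronic buffer; Signal: fluorescence polarization; Read-out: percent inhibition of probe binding, normalized to plate controls; Timing: pre-incubation 45 min, probe exposure 60 min, at 25 °C; Dosing: 8.92 µM, single dose.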
PRMT1 FP inh = inhibitors of human PRMT1; Q99873; recombinant PRMT1, activity-based probe fluorescence polarization; inhibition, % at 2.79 µM; hit rate 1.3% among 370,000;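 active means inhibition above about 21% made by adding two undisclosed values, limit read from the data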
SIAE primary = blocks human sialic acid acetylesterase; Q9HAT2; SIAE FP-Rh probe binding, fluorescence polarization; inhibition, % at 9.66 µM; hit rate 0.69% among 370,000;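 active means inhibition above a cutoff: mean of compounds within the control limits plus 3 SD of those, cut at about 17% in these data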;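 further: 0% = plate median of compound wells and 100% = probe without SIAE protein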
Target sequence (Q9HAT2 whole entry, looked up): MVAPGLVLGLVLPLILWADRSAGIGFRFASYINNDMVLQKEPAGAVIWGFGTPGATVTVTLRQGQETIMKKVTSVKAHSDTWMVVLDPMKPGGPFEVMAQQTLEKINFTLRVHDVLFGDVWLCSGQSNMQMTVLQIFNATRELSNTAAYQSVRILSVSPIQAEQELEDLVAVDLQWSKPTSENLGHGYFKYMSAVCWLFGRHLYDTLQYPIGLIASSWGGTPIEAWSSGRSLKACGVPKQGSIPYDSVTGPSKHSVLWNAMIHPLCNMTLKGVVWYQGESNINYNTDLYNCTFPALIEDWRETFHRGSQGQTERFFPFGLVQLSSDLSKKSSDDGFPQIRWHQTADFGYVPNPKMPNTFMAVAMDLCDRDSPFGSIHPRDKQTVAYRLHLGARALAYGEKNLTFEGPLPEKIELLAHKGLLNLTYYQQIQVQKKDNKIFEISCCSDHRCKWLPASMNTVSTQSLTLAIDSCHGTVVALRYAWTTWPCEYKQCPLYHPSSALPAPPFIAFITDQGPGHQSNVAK
ATG4B conf = confirmation of human ATG4B inhibitors | shares compounds with ATG4B inh | ATG4B protease fluorescent substrate cleavage assay | inhibition, % at 8.33 µM | hit rate 92% among 320 | AID 504757; in the data active means inhibition above about 39%
PLA2 counter = inhibits human PLA2, flagging false ATG4B inhibitors; shares compounds with ATG4B inh; purified PLA2, NBD-C6-HPC fluorescence, 45 min; inhibition, % at 8.33 µM; hit rate 66% among 1,600; AID 588402; in the data active means inhibition above about 50%
Target sequence (P04054 whole entry, looked up): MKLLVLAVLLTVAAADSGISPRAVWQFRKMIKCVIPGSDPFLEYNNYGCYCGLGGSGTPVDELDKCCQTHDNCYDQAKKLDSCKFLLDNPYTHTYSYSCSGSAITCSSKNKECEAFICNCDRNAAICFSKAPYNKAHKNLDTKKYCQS
HTRA1 conf = confirmation of human HTRA1 inhibitors. shares compounds with HTRA1 inhibitor. recombinant HTRA1, FP-rhodamine activity-based probe, fluorescence polarization. inhibition, % at 5.96 µM. hit rate 66% among 1,600. AID 540248;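 active means mean inhibition over three repeats above a set limit taken from the earlier primary screen, cut at about 37% in these data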;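 further: 0% = HTRA1 with DMSO and 100% = wells lacking HTRA1; inhibitors block probe binding so polarization drops and inhibition rises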
BSA TAMRA ctr = interferes with TAMRA-BSA probe, flagging TCR-CD3 hits. TAMRA-labeled BSA probe fluorescence counterscreen. shares compounds with TCR CD3 inh. hit rate 10% among 1,200. inhibition, % at 9.4 µM; in the data active means inhibition above about 23%;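 further: 0% = buffer low control and 100% = reference high control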
TCR-CD3 conf = confirmation of human TCR-CD3 interaction inhibitors. AID 652036. hit rate 48% among 1,200. inhibition, % at 9.4 µM. shares compounds with TCR CD3 inh. TAMRA-labeled TCR probe fluorescence binding assay
PRMT1 inh conf = confirmation of human PRMT1 inhibitors. shares compounds with PRMT1 FP inh. recombinant His-PRMT1, activity-based probe fluorescence polarization. inhibition, % at 2.79 µM. hit rate 42% among 3,300. AID 687036;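 active means mean inhibition across replicates above the hit cutoff derived for the earlier primary screen, cut at about 22% in these data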
mABHD4 conf = confirmation of mouse ABHD4 inhibitors. shares compounds with ABHD4 inh. purified mABHD4, FP-Rh probe fluorescence polarization. inhibition, % at 8.92 µM. hit rate 55% among 1,800. AID 720658;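 active means mean inhibition across replicates above the hit cutoff set in the primary screen, cut at about 30% in these data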;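 further: 0% = wild-type ABHD4 with DMSO and 100% = catalytically dead S159A mutant with DMSO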
* marks the source's active call; other numbers are inactive results; · = not tested or not shown; + = active, no number. Unless noted, no stated cut-off is given here; in the data, active means inhibition above about 19%; inactive means the rest.

SMILES | HTRA1 inhibitor | TCR CD3 inh | ATG4B inh | ABHD4 inh | PRMT1 FP inh | SIAE primary | PLA2 counter | mABHD4 conf | others
OC(c1ccccc1)(c1ccccc1)C1CCN(CCCNc2ccccc2Br)CC1 | · | · | · | 11 | -3 | -2 | · | ·
Cc1ccc(CNC(=O)OC(C)(C)C)c(/C=C/S(=O)(=O)NC2CCCC2)c1 | · | · | · | -16 | 3 | -7 | · | ·
CCOC(=O)C1=C(C)N=c2s/c(=C/c3cccc([N+](=O)[O-])c3O)c(=O)n2C1c1ccccc1 (centres undefined) | 11 | 4 | 58* | 6 | 49* | -2 | 27 | · | PRMT1 inh conf=41*
CCOc1ccccc1N1CCN(C2=C(NS(=O)(=O)c3cccs3)C(=O)c3ccccc3C2=O)CC1 | 63* | 1 | 57* | 48* | -1 | 12 | 65* | 62* | HTRA1 conf=68*
Cc1cccc(C)c1NC(=O)COC(=O)c1c2c(nc3ccccc13)/C(=C\c1ccc3c(c1)OCO3)CCC2 | -17 | 58* | 44* | 26 | 145* | 22* | 16 | · | BSA TAMRA ctr=49*;TCR-CD3 conf=30*;PRMT1 inh conf=5
C/C(=N/NC(=O)c1cc2ccccc2cc1O)C1C(=O)c2ccccc2C1=O | 74* | 45* | 49* | 49* | 4 | 21* | 26 | · | ATG4B conf=73*;HTRA1 conf=53*;BSA TAMRA ctr=1;TCR-CD3 conf=68*
COC1=C(OC)C(=O)C(CCCCCCCCCCO)=C(C)C1=O | · | -2 | · | 2 | 3 | 7 | · | ·
Clc1ccc(-c2nc3cnccn3c2Nc2ccc3c(c2)OCO3)cc1 | 16 | 2 | -8 | 14 | 11 | 15 | · | ·
COC(=O)c1cc(-c2cccc(C#N)c2)c(=O)n2c1CCC2 | · | · | · | -6 | 4 | 0 | · | ·
O=C(NCc1ccccc1)[C@@H]1CCCN1C(=O)[C@H]1CCCN1C(=O)c1cccs1 | · | 2 | · | 1 | -5 | 2 | · | ·
Cc1cc(/C=N/n2c(COc3ccccc3)nc3ccccc3c2=O)c(O)c([N+](=O)[O-])c1 | 41* | 39* | 60* | 16 | 7 | 24* | 35 | · | ATG4B conf=53*;HTRA1 conf=54*;BSA TAMRA ctr=35*;TCR-CD3 conf=56*
CCN=C(NCC)SC1CC(=O)N(c2ccc(OC)cc2)C1=O (centres undefined) | 7 | -2 | -1 | 5 | 2 | -3 | · | ·
O=C(Nc1nc(-c2ccco2)c(-c2ccco2)s1)c1c(F)cccc1Cl | 26 | 7 | 64* | 5 | 54* | -7 | 79* | · | PRMT1 inh conf=19
COc1cc(/C=C/C(=O)O)cc(S(=O)(=O)Nc2cc(Cl)c(Cl)cc2Cl)c1OC | -11 | 6 | 41* | 32* | 2 | 2 | 7 | 35* | ATG4B conf=52*
O=C(O)c1cc(N2N=C(C(F)(F)F)/C(=C/C=C/c3ccco3)C2=O)ccc1Cl | 41* | 26* | 96* | 58* | 70* | 5 | 78* | · | HTRA1 conf=14;BSA TAMRA ctr=13;TCR-CD3 conf=34*;PRMT1 inh conf=54*
O=C(OCCN1CCN(C2CN(Cc3cn(Cc4ccccc4Cl)nn3)S(=O)(=O)C2)CC1)c1cccs1 (centres undefined) | · | · | · | 5 | 0 | -5 | · | ·
COC(=O)c1ccc(COc2ccccc2OC)o1 | 2 | -1 | -3 | 1 | 1 | 1 | · | ·
CCCCCCCCCCCCCCCC(O)C[N+](C)(C)CCO (centres undefined) | + | -5 | 55* | 38* | -2 | 1 | 47 | 51* | ATG4B conf=56*;HTRA1 conf=66*
CCOc1ncccc1C(=O)N1CCN(S(=O)(=O)c2ccccc2)CC1 | -2 | 0 | 6 | -2 | -5 | -1 | · | ·
C=CCSC1=N/C(=C\c2cc(OCC)c(OC(C)=O)c([N+](=O)[O-])c2)C(=O)S1 | 28 | 6 | 89* | 37* | 28* | -11 | 94* | 85* | PRMT1 inh conf=8
O=C(CCn1nnc(-c2cccs2)n1)NCc1cccs1 | · | · | · | 2 | -7 | -4 | · | ·
CC(=O)c1cc(-c2csc(C=O)c2)c(=O)n2c1CCC2 | · | · | · | -3 | -1 | 0 | · | ·
Cc1ccsc1/C=C/C1=Cc2c(sc(NC(=O)CSc3n[nH]c(N)n3)c2C#N)C(C)(C)C1 | -21 | -4 | 66* | -6 | 41* | -14 | 52* | · | PRMT1 inh conf=4
CCOC(=O)[C@@]12CCCC3=C1N(CCC3)C(=O)[C@H]2CC(=O)NCCCOC | · | · | · | 1 | 1 | 8 | · | ·
O=C(O)c1cc(NN=C2c3ccccc3-c3ccccc32)ccc1Cl | -17 | 7 | 45* | 39* | 6 | 2 | 39 | 45* | ATG4B conf=62*
SMILES | HTRA1 inhibitor | TCR CD3 inh | ATG4B inh | ABHD4 inh | PRMT1 FP inh | SIAE primary | PLA2 counter | mABHD4 conf | others
CC1=CC(=O)C(C(C)C)=C/C1=N\OS(=O)(=O)c1ccccc1 | · | · | · | 2 | 8 | 4 | · | ·
O=C1/C(=C/C=C/c2ccco2)SC(=S)N1NS(=O)(=O)c1ccccc1 | 25 | 22* | 78* | 46* | 53* | 7 | 18 | 14 | ATG4B conf=41*;BSA TAMRA ctr=-14;TCR-CD3 conf=21*
C[C@@H]1ON(C)[C@H]2C[C@H]3c4[nH]c5c(-c6ccccc6F)cccc5c4CCN3C[C@@H]12 | · | · | · | 9 | 1 | 6 | · | ·
COC(=O)[C@]12C[C@H](CC(=O)NCc3ccc(C)o3)C(=O)N(CCc3ccc(OC)c(OC)c3)C1=C[C@H](COCc1ccccc1)O[C@@H]2C | · | · | · | -1 | -2 | 1 | · | ·
Nc1c(C(=O)Nc2ccccc2F)sc2nc(-c3ccco3)ccc12 | 17 | 8 | 47* | 11 | 47* | 4 | 3 | · | PRMT1 inh conf=42*
O=C(CCN1C(=O)/C(=C/c2ccco2)SC1=S)Nc1ccc(O)cc1C(=O)O | 9 | -4 | 43* | 20 | 68* | -2 | 0 | · | PRMT1 inh conf=38*
